Screening data (PubChem BioAssay)
An excerpt weighted towards active compounds, which were near 2.3% of everything screened.
Xi reactivation – activators of X-chromosome reactivation in mouse fibroblasts; AID 743238; activation, % at 7.58 µM; 360,000 compounds, 0.055% hits; XiGFP mouse fibroblasts, % GFP-positive cells imaging, 3 d; cells co-treated with 5-aza-dC sensitizer; scaled so ellipticine positive control = 100%;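 active = mean normalized replicate activation at least 10% and every replicate at or above 10%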;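 also: 0% = median of on-plate neutral control wells and 100% = ellipticine 6 µM median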
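Schedule: 3 d treatment, 15 min room-temperature fixation; system: 68-5-11 XiGFP fibroblast line; buffer or medium: DMEM plus 5-aza-dC sensitizer; control set: ellipticine 6 µM positive control; compound: one concentration, pinned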
TWEAK-Fn14 inh – TWEAK-Fn14 signaling inhibition; inhibition, % at 10 µM; AID 1159606; TWEAK-stimulated Fn14 reporter cells, luciferase luminescence, 8 h; 360,000 compounds, 2% hits; in the data active = inhibition above about 50%
EWS-Fli block – blocks EWS/Fli oncoprotein-driven transcription. A673 NR0B1-luciferase reporter, viability-normalised. inhibition, % at 12.6 µM. 350,000 compounds, 0.67% hits;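 active = mean inhibition of at least 50% after viability correction, with every replicate also passing that limit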;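 also: firefly luciferase signal divided by Alamar Blue viability fluorescence both relative to DMSO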
LGR2 antag – Drosophila LGR2 receptor signaling inhibition; 380,000 compounds, 0.35% hits; HEK293 LGR2, CRE-luciferase, bursicon-stimulated, 4 h; inhibition, % at 9.99 µM;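 active = drop in luminescence signal, shown as inhibition above about 50% in the replicate tests, limit read from the data, passing the limit was not always enough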;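 also: agonist challenge used bursicon conditioned medium at about half maximal strength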
FN deposit inh – fibronectin deposition inhibition | AH1F fibroblasts, Alexa488-fibronectin deposition fluorescence, overnight | inhibition, % at 12.6 µM | 350,000 compounds, 0.086% hits;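 active = mean inhibition across replicates of 30% or more, regardless of how many single replicates reach that level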;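 also: positive control wells lacked labelled fibronectin entirely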
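Assay system: AH1F fibroblast monolayer, labelled fibronectin deposition. Amount: 10000 cells per well. Also added: labelled fibronectin 24 nM. Compound: single-point pinned compound. Incubation: cell attachment 1 h, compound and FN exposure overnight. Detection: fluorescence after three HBSS washes, excitation 485 nm, emission 525 nm. Read-out: inhibition of fibronectin deposition signal.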
TROY signal inh – TROY signaling inhibition; inhibition, % at 10 µM; AID 1347056; 360,000 compounds, 0.98% hits; Q293 LMP1-TROYcd NF-kB luciferase reporter, 4 h;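 active = compounds whose plate-normalised and pattern-corrected inhibition of the luciferase reporter signal at the single screening dose is 50% or more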
* hit, by the source's call.

What do the screens show for `Cc1oc2c(c1C(=O)c1ccc(Cl)cc1)C(=O)C(=O)c1ccccc1-2`?
TWEAK-Fn14 inh: 91*; TROY signal inh: 38

How did CCN(CC)c1ccc2cc(-c3nc4ccccc4n3C)c(=O)oc2c1 do in these assays?
TWEAK-Fn14 inh: -11; LGR2 antag: -49; FN deposit inh: 2; TROY signal inh: -8

How did O=[N+]([O-])c1cc(Cl)ccc1N1CCCC1 do in these assays?
Xi reactivation: 1; TWEAK-Fn14 inh: 0; EWS-Fli block: -15; LGR2 antag: -9; FN deposit inh: 5; TROY signal inh: 16

What do the screens show for `Cc1ccccc1CN(C)CCS(=O)(=O)c1cc(Cl)ccc1Cl`?
Xi reactivation: 0; TWEAK-Fn14 inh: 65*; EWS-Fli block: 12; LGR2 antag: -8; FN deposit inh: -2; TROY signal inh: 3

What do the screens show for `C[C@H]1CN([C@@H](C)CO)C(=O)c2cc(N(C)C)ccc2O[C@@H]1CN(C)C(=O)NC1CCCCC1`?
Xi reactivation: 0; LGR2 antag: -8

Results for CCOc1cc(/C=N/Nc2cccc(C(=O)O)c2)ccc1OC(=O)c1ccccc1 ?
Xi reactivation: 0; TWEAK-Fn14 inh: 8; EWS-Fli block: -48; LGR2 antag: 64*; FN deposit inh: 6; TROY signal inh: -49

What do the screens show for `CCOc1cc(CNc2ccc3c(c2)CCC3)ccc1O`?
TWEAK-Fn14 inh: 49; TROY signal inh: 50*

How did Cc1ccc2c(c1)-c1cc(C)ccc1C2=O do in these assays?
Xi reactivation: 0; TWEAK-Fn14 inh: 64*; EWS-Fli block: -11; LGR2 antag: -3; FN deposit inh: 12; TROY signal inh: -24

Results for CS(=O)(=O)Nc1ccc2c(c1)[C@@H]1C[C@H](CC(=O)NCc3cc(F)ccc3F)O[C@H](CO)[C@@H]1O2 ?
Xi reactivation: 0; EWS-Fli block: -7; LGR2 antag: 5; FN deposit inh: -10

Results for Cc1ccccc1S(=O)(=O)N[C@H]1CC[C@H](CCNS(=O)(=O)c2cccc(F)c2)O[C@@H]1CO ?
Xi reactivation: 0; EWS-Fli block: 1; LGR2 antag: 10; FN deposit inh: -8

What do the screens show for `c1ccc2nc(-c3nc4ccccc4o3)ccc2c1`?
TWEAK-Fn14 inh: 94*; LGR2 antag: 85*; FN deposit inh: 1; TROY signal inh: 58*

Results for Cc1ccc(NC(=O)CNc2ccc(Cl)c(Cl)c2)cc1S(=O)(=O)N(C)C ?
Xi reactivation: 0; TWEAK-Fn14 inh: 91*; EWS-Fli block: -2; LGR2 antag: -2; TROY signal inh: 30

Results for [N-]=[N+]=NCc1ccccc1C[C@]1(C(=O)NCCN2CCOCC2)COC(c2ccc(OCCCO)cc2)=N1 ?
EWS-Fli block: 9

What do the screens show for `N#CC1=C(N)NC(SCc2ccc(Br)cc2)=C(C#N)C12CCCCC2`?
TWEAK-Fn14 inh: 2; FN deposit inh: 3; TROY signal inh: 54*

Results for COCCN(CCOC)c1nc(-c2ccc(C)cc2)nc2ccccc12 ?
Xi reactivation: 0; TWEAK-Fn14 inh: -7; EWS-Fli block: 2; LGR2 antag: 33; FN deposit inh: 0; TROY signal inh: -26

What do the screens show for `N/C(=N\OC(=O)COc1ccc(Br)cc1Cl)c1ccccn1`?
Xi reactivation: 0; TWEAK-Fn14 inh: 66*; LGR2 antag: inconclusive; FN deposit inh: 2; TROY signal inh: 22

Results for Cc1nc(Nc2ccc(S(=O)(=O)N3CCCCC3C)cc2)c2nnn(Cc3ccccc3)c2n1 (stereo unspecified) ?
Xi reactivation: 0; TWEAK-Fn14 inh: 66*; EWS-Fli block: 24; LGR2 antag: 6; FN deposit inh: -10; TROY signal inh: 19

What do the screens show for `COc1ccc(C)cc1NC(=O)c1ccccc1NS(=O)(=O)c1ccc(Cl)s1`?
TWEAK-Fn14 inh: 69*; EWS-Fli block: 15; LGR2 antag: 19; FN deposit inh: 0; TROY signal inh: 58*

What do the screens show for `O=C(C1CCOCC1)N1[C@H](CO)[C@@H]2c3ccccc3NC[C@@H]21`?
Xi reactivation: 0; EWS-Fli block: 1; LGR2 antag: 11
